Assay results from ChEMBL document CHEMBL1641437, “New furin inhibitors based on weakly basic amidinohydrazones” (Bioorg Med Chem Lett, 2011).

Assays:
Coagulation factor X = Coagulation factor X (Homo sapiens, UniProt P00742); test: Inhibition of factor 10a
[1] = Inhibition of trypsin
Furin = Furin (Homo sapiens, UniProt P09958); test: Inhibition of human recombinant furin by fluorescence plate reader analysis
Method in brief: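 Recombinant human furin, 0.95 nM, with fluorogenic pyroGlu-Arg-Thr-Lys-Arg-AMC at 5, 20 and 50 substrate concentrations, in 100 mM HEPES pH 7.0 with 0.2% Triton X-100, 2 mM CaCl2, 0.02% sodium azide, 1 mg/mL BSA; room temperature. AMC release read by fluorescence (ex 380, em 460 nm); Ki obtained by Dixon plot.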

Plasminogen = Plasminogen (Homo sapiens, UniProt P00747); test: Inhibition of plasmin
Prothrombin = Prothrombin (Homo sapiens, UniProt P00734); test: Inhibition of thrombin
[2] = target: T1, Subtilisin Carlsberg (Bacillus licheniformis) (UniProt P00780); test: Inhibition of Bacillus licheniformis subtilisin at 100 uM relative to control
T1 sequence (whole entry): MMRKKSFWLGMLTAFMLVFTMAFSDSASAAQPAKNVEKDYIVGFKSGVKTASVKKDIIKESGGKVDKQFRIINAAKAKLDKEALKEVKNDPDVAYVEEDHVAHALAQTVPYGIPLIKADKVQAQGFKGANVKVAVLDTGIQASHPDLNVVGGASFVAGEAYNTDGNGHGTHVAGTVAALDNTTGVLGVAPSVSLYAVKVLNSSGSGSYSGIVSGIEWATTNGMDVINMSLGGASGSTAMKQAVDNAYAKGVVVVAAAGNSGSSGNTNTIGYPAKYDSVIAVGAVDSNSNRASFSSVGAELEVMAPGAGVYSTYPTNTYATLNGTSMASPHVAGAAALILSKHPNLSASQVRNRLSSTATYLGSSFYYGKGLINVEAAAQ

Chain of Plasminogen (P00747 97-580 limits assumed): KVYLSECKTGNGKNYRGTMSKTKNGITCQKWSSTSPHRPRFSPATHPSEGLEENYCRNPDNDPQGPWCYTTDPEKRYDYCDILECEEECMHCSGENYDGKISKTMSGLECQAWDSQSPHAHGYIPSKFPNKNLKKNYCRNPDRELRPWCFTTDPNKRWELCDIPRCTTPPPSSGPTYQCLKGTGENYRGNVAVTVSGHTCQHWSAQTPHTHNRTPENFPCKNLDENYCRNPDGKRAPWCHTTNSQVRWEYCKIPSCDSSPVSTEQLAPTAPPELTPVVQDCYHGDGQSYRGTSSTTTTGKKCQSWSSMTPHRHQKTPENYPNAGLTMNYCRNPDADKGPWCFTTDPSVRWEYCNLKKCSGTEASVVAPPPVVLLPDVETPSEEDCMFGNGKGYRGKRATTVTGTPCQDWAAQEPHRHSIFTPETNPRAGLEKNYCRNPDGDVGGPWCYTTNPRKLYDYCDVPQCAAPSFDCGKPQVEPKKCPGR
Chain of Plasminogen (P00747 581-810 limits assumed): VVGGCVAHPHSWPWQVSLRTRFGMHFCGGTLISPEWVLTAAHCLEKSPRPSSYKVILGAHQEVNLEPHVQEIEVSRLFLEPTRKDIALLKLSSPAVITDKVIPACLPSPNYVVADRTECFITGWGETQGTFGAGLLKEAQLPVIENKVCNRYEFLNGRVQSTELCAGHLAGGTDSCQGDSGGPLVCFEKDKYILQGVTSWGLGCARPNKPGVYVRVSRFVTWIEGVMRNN
Chain of Coagulation factor X (P00742 41-179 limits assumed): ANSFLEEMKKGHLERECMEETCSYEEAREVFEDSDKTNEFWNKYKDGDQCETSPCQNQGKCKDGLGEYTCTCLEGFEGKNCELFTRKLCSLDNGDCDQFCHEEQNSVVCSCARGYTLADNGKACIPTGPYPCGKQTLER
Chain of Coagulation factor X (P00742 235-488 limits assumed): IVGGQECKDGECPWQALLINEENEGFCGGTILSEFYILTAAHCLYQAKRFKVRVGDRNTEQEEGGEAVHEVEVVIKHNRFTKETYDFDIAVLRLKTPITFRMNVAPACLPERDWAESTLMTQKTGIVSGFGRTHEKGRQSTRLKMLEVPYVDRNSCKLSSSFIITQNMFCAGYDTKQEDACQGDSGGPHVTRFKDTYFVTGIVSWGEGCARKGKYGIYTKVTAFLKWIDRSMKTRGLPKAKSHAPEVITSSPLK
Chain of Furin (P09958 whole entry): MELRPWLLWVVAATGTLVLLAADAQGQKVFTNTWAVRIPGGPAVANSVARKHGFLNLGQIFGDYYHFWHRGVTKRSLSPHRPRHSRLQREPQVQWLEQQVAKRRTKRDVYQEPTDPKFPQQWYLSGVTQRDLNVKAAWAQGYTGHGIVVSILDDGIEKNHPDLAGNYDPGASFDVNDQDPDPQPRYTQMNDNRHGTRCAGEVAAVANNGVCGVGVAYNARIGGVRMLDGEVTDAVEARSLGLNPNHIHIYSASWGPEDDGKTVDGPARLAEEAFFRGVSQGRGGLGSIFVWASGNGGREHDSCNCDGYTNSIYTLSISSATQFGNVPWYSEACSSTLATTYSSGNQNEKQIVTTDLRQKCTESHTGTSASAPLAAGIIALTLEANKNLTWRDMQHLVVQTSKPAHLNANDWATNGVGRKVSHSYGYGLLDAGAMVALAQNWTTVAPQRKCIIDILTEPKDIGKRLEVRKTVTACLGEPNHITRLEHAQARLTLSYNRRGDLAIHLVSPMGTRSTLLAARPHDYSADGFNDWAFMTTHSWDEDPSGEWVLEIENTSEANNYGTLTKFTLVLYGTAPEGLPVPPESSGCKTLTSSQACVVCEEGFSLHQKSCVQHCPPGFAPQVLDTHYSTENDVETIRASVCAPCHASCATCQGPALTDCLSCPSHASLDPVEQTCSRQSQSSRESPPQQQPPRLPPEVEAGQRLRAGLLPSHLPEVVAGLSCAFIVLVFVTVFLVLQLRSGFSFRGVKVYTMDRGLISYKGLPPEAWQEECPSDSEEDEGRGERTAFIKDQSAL

Row | Structure (SMILES) | Ki (Coagulation factor X) [µM] | Ki [1] [µM] | Ki (Furin) [µM] | Ki (Plasminogen) [µM] | Ki (Prothrombin) [µM] | inhibition [2] [%]
1 | C/C(=N/NC(=N)N)c1cc(NC(=O)CC(=O)Nc2cc(/C(C)=N/NC(=N)N)cc(/C(C)=N/NC(=N)N)c2)cc(/C(C)=N/NC(=N)N)c1 |  |  | 1.13 |  |  | 7.7
2 | C/C(=N\NC(=N)N)c1cc(NC(=O)CCCNC(=N)N)cc(/C(C)=N/NC(=N)N)c1 | 16 | 2.8 | 0.46 | 1000 | 800 | 7.9
3 | NC(N)=NNC(=O)c1ccc(C(=O)NN=C(N)N)cc1 |  |  | 173 |  | 1000 | 
4 | C/C(=N\NC(=N)N)c1cc(NC(=O)[C@H](N)CCCNC(=N)N)cc(/C(C)=N/NC(=N)N)c1 | 1000 | 68 | 1.13 | 1000 | 1000 | 
5 | C/C(=N\NC(=N)N)c1ccccc1 |  |  | 273 |  |  | 
6 | N=C(N)NNC(=O)c1ccccc1 |  |  | 376 |  |  | 
7 | C/C(=N\NC(=N)N)c1cc(NC(=O)CCCCCNC(=N)N)cc(/C(C)=N/NC(=N)N)c1 | 1000 | 110 | 1.42 | 1000 | 1000 | 
8 | N=C(N)N/N=C/c1ccc(/C=N/NC(=N)N)cc1 |  |  | 1.47 |  | 68 | 0
9 | C/C(=N\NC(=N)N)c1cc(NC(=O)CCCCNC(=N)N)cc(/C(C)=N/NC(=N)N)c1 | 1000 | 23 | 1.04 | 1000 | 1000 | 
10 | C/C(=N/NC(=N)N)c1cccc(OCC(=O)Nc2cc(/C(C)=N\NC(=N)N)cc(/C(C)=N/NC(=N)N)c2)c1 |  |  | 1.46 |  |  | 
11 | C/C(=N/NC(=N)N)c1cc(OCC(=O)Nc2cc(/C(C)=N\NC(=N)N)cc(/C(C)=N/NC(=N)N)c2)cc(/C(C)=N\NC(=N)N)c1 |  |  | 0.58 |  | 0.86 | 
12 | C/C(=N/NC(=N)N)c1cc(NC(=O)COc2ccc(/C(C)=N/NC(=N)N)cc2)cc(/C(C)=N/NC(=N)N)c1 |  |  | 1.94 |  |  | 

Results, then the compound that gave them:

Row | Ki (Coagulation factor X) [µM] | Ki [1] [µM] | Ki (Furin) [µM] | Ki (Plasminogen) [µM] | Ki (Prothrombin) [µM] | inhibition [2] [%] | Structure (SMILES)
13 | 1000 | 12 | 1.2 | 110 | 1000 |  | C/C(=N\NC(=N)N)c1cc(NC(=O)CCCN)cc(/C(C)=N/NC(=N)N)c1
14 |  |  | 5.61 |  |  |  | C/C(=N/NC(=N)N)c1cc(NC(=O)COc2ccccc2)cc(/C(C)=N/NC(=N)N)c1
15 |  |  | 11.5 |  |  | 4.4 | N=C(N)N/N=C/c1cccc(/C=N/NC(=N)N)c1
16 |  |  | > 500 |  |  |  | N=C(N)N/N=C/c1ccccc1
17 |  |  | 27.9 |  |  |  | N=C(N)NNC(=O)c1cccc(C(=O)NNC(=N)N)c1
18 |  |  | 1.82 |  |  |  | C/C(=N\NC(=N)N)c1cc(N)cc(/C(C)=N/NC(=N)N)c1
19 |  |  | 44 |  |  |  | C/C(=N\NC(=N)N)c1ccc(Oc2ccc(/C(C)=N/NC(=N)N)cc2)cc1
20 |  |  | 4.78 |  |  | 0 | C/C(=N\NC(=N)N)c1cccc(/C(C)=N/NC(=N)N)c1
21 |  |  | 1.35 |  |  |  | C/C(=N/NC(=N)N)c1cc(OCC(=O)Nc2ccccc2)cc(/C(C)=N\NC(=N)N)c1
22 |  |  | 1.84 |  | 786 | 7.9 | C/C(=N\NC(=N)N)c1ccc(/C(C)=N/NC(=N)N)cc1
23 | 80 | 59 | 1.55 | 400 | 32 |  | C/C(=N\NC(=N)N)c1cc(NS(=O)(=O)c2ccccc2)cc(/C(C)=N/NC(=N)N)c1
24 |  |  | 17.3 |  |  |  | N=C(N)N/N=C1\C/C(=N\NC(=N)N)c2ccccc21
